According to ChEMBL document CHEMBL4513216, “Probing the Open Global Health Chemical Diversity Library for Multistage-Active Starting Points for Next-Generation Antimalarials” (ACS Infect Dis, 2020):

Test: Toxicity liver stage against HepG2, at 10uM
Type: cell-based
Parameters: test concentration 10 uM, cell line HepG2-A16-CD81EGFP
Conditions: human, HepG2-A16-CD81EGFP cells; read-out: INHIBITION
How it was run: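 Uninfected HepG2-A16-CD81EGFP cells, 3 × 10^3 per well, 1536-well, plated on prespotted compound at 10 μM final, parasite-free screening media added to match infected plates; puromycin 10 μM positive, DMSO 0.5% negative; run in parallel with 48 h PbLuc assay at 37 °C, 5% CO2; viability by CellTiter-Glo luminescence, normalized to controls.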

Compound	cytotoxicity at 10 µM
Cc1ccc(NCCNC(=O)c2cc(CC(C)C)n[nH]2)nn1	0.37%
Cn1ccnc1-c1cccc(NC(=O)NCCN2CCOCC2)c1	-7.85%
O=C(NCCS(=O)(=O)N1CCN(c2ncccn2)CC1)C1CC1	-4.15%
CN1[C@@H](CCC(=O)NCc2ccc(F)cc2)CNC(=O)[C@H]2NCC[C@H]21	7.6%
Cc1ccc(C(=O)N2CCN(Cc3cccs3)CC2)n1C	-5.37%
COCC1CN(S(=O)(=O)c2cccc(F)c2)Cc2nccn2C1 (stereo not given)	-103%
CN1CC2(CCN(C(=O)CCCOCc3ccccc3)C2)OC1=O (stereo not given)	4.49%
COCCN(Cc1ccccn1)C(=O)Nc1cccnc1N1CCCC1	4.03%
CCn1nccc1CNc1[nH]cnc2nc(C)nc1-2	-12%
Cc1nc(C(NS(=O)(=O)N(C)C)c2ccccc2F)no1 (stereo not given)	-2.09%
CCn1ncc2c1C(COC)N(C(=O)c1ccsc1)CC2 (stereo not given)	-101%
O=C(NC[C@H]1C[C@@H]2CCN1C[C@@H]2CN1CCOCC1)Nc1ccccc1	5.96%
O=C1CN(c2ccc(CNC(=O)NCCO)cc2)CCN1	-2.38%
CNS(=O)(=O)c1ccc(CCC(=O)NCc2cccc(OC)c2)cc1	-148%
CS(=O)(=O)N1CCO[C@@H]2CN(C(=O)N3CCOCC3)CC[C@@H]2C1	-105%
Cc1nc(NCC2CC2)nc2c1COCC21CCN(C(=O)NC(C)C)C1 (stereo not given)	-83.2%
Cc1cc(-c2cc(S(=O)(=O)N3C[C@H](C4CC4)[C@@H](N)C3)c(C)s2)[nH]n1	2.47%
Cc1c(CN2CCC(C(=O)O)(n3cccn3)CC2)oc2ccccc12	-2.67%
CC(NC(=O)c1ccc(=O)n(C)c1)c1ccc(OCC2CC2)c(F)c1 (stereo not given)	9.8%
Cc1cc(C)c(C(=O)NCCNc2ncnc3ccccc23)c(=O)[nH]1	21%
CC(=O)N1CCCC(C(=O)c2cnn(-c3ccc(F)cc3)c2N)C1 (stereo not given)	5.82%
O=C(c1cc(Br)c[nH]1)N1CCN(Cc2ccco2)CC1	-64.2%

Compound	cytotoxicity at 10 µM
OCCOc1ccc(NCc2cccc3[nH]ccc23)cn1	0.205%
Cc1cccc(OCCNC(=O)CN2CCCC2Cn2cncn2)c1 (stereo not given)	-4.03%
Cc1ccc(NC2CCN(C(=O)c3n[nH]c4ccccc34)CC2)nn1	2.96%
CN(C)Cc1nc(-n2cnc(C(=O)NC3CCCC3)c2)n2ccccc12	7.75%
Cc1cc(CN2CCC(CNS(=O)(=O)c3ccccc3F)CC2)c(C)o1	5.48%
CCc1nnsc1C(=O)N1CCCN(Cc2nccn2C)CC1	-4.26%
CC(C)(C(=O)N[C@@H]1CCC[C@@H](O)[C@@H]1O)c1cccc(F)c1	4.79%
CN1CCOC(CNCC(=O)NCCC2=CCCCC2)C1 (stereo not given)	-3.57%
O=C(CSc1nnc[nH]1)NCc1sccc1Br	0.388%
COCC(=O)N1CCc2nc(NC(C)C)nc(NC(C)C)c2CC1	-104%
CCn1nc(C)c2c1cnn2CC(=O)Nc1ccc(OC)cc1C	-80.1%
CS(=O)(=O)CCCC(=O)Nc1cc(Cl)c(Cl)cn1	2.69%
COc1ccc(CNC2(Cc3cc(CC(C)C)on3)COC2)cc1	4.71%
Cc1nc2[nH]cnc(Nc3cnn(C)c3)c-2n1	5.59%
COCCN(C)C(=O)c1cc2c(s1)CCN2C(=O)C1CC1	-7.38%
COc1cccc(OC)c1OCCn1c(C)c(C)oc1=O	9.61%
Cn1cc(CN2CCC(CCC(=O)NCc3ccc(F)cc3)CC2)cn1	-19.5%
Cc1cc(C(=O)N2CCCC2)ccc1NCC(=O)N1CCCCC1C (stereo not given)	5.12%
Cc1noc(CCCC(=O)N2CCNC(=O)C2)n1	-4.62%
Cc1ccsc1C(=O)NC1CCN(c2cnn(C)c2)C1=O (stereo not given)	-7.11%
O=C(CC1CC1)NC1CCc2c(ccc(=O)n2CC2CC2)C1 (stereo not given)	6.34%
COCCNC(=O)N1CCSC2(CCCCC2)C1	2.07%

Compound	cytotoxicity at 10 µM
Cc1ccccc1CS(=O)(=O)Cc1nc(C2CC2)no1	4.49%
Cc1ccc(N2CCCC(NCCCS(C)(=O)=O)C2)nn1 (stereo not given)	0.833%
CC(C)N(C)Cc1cncc2c1CCN(C(=O)c1ccc[nH]1)C2	3.73%
CC(=O)N1CCCC1c1nc(N(C)C)ncc1-c1ccccc1 (stereo not given)	6.12%
Cc1nc(NCCSc2nnc(C)s2)c2cccnc2n1	-0.125%
CN(C)c1ccc(CCCNC(=O)NCC(O)c2ccsc2)cc1 (stereo not given)	-6.88%
COCc1cc(CNCc2c(C)n(CC(C)C)c3ccccc23)n[nH]1	12%
Cc1ccc(F)c(NC(=O)CCC(=O)N(C)Cc2nc(C)c[nH]2)c1	7.05%
Cc1cc(C)c(S(=O)(=O)Nc2c(C)nc(N(C)C)nc2C)cc1C	6.63%
O=C1CC(c2ccc(O)cc2)c2c(n3ccsc3nc2=O)N1 (stereo not given)	-3.12%
CC(=O)c1ccc(C(=O)NCC2Cc3ccccc3O2)s1 (stereo not given)	3.82%
COc1ccc(Cn2c(C3CCNCC3)cc3cccnc32)cc1	-4.45%
Cc1cccc(CN2Cc3[nH]nc(COCCO)c3C2)n1	0.442%
Cc1nn(C)c(C)c1C1CCCN1CCOc1cccc(C#N)c1 (stereo not given)	-8.41%
COCC(=O)N1CCC(C(=O)c2cc(C)cnc2N)CC1	0.353%
CCN1C(=O)CC(c2cccnc2)C12CCN(c1ncc(F)cn1)CC2 (stereo not given)	-8.59%
COc1c(CNCc2ccc(N(C)C)nc2)c(C)nn1C	-12.3%
O=C(Nc1ccnc(OC2CCOC2)c1)C1CCC1 (stereo not given)	5.76%
Cc1nn(C)c(C)c1CN(C(=O)c1cnc(O)cn1)C(C)C	2.62%
COc1ccc(NC(=O)Cn2ccc3c(=O)n(C)ccc32)cc1OC	-4.34%
O=C(NCc1cccnc1)N1CCc2ncnc(C3CC3)c2CC1	-144%
O=C(O)[C@]12CCCN(Cc3nccs3)[C@@H]1CCN(c1cnccn1)C2	-0.911%

Compound	cytotoxicity at 10 µM
Cc1ccc(N2CCCC(NCc3nnc(-c4ccco4)o3)C2)nn1 (stereo not given)	-9.07%
CCN(CC)CCNC(=O)CCc1c(C)nn(-c2ccccc2Cl)c1C	-0.61%
CNc1nccnc1C1CN(Cc2ccc3[nH]ccc3c2)CCO1 (stereo not given)	-2.52%
CC(C)c1nc(CNc2nccc(CCC(F)(F)F)n2)cs1	1.24%
COc1cccc(CN2CCCC2c2c(C)nn(C)c2C)c1 (stereo not given)	-2.35%
CC1(C)CN(CCC(=O)NCc2cccc(Cl)c2)CC[C@]1(C)O	-3.45%
O=C(NCC1CCN(Cc2cc3ccccc3[nH]2)C1)c1ccsc1 (stereo not given)	15.6%
O=C(O)C1(O)CCN(c2ccnc3c(C(F)(F)F)cccc23)CC1	5.56%
CC(C)=CCCC1(C)CCC(=O)N(CCNc2nc(C)cc(=O)[nH]2)C1 (stereo not given)	3.18%
Cc1csc([C@@H]2C[C@@H]3CCN(Cc4cc(C)on4)C[C@H]3O2)n1	-106%
CN(Cc1n[nH]c2c1CCCCC2)C(=O)c1cc(-c2cccn2C)n[nH]1	3.02%
Cc1nccn1-c1ccc(CNS(=O)(=O)N2CCCCC2C)cn1 (stereo not given)	-11%
O=C(NC1CCN(c2cccc(OC(F)(F)F)c2)C1=O)C1CCC1 (stereo not given)	-3.11%
Cc1ccnn1CC(=O)Nc1cc(-c2ccncc2)[nH]n1	-4.34%
Cc1ccc(CNC(=O)CCN2CCN(c3ccccn3)CC2)n1C	19.8%
Cc1nnc(NCC(c2ccco2)N(C)C)c(C#N)c1C (stereo not given)	-3.01%
CNC(=O)c1cc2c(nc1NCC(C)C)CCN(c1ccncn1)CC2	7.95%
COC(=O)CN(C(=O)c1ccoc1)c1cccc(F)c1	5.42%
Cc1ccc(CN2CC[C@H]3OCC[C@@H](C(=O)NCC4CC4)[C@@H]3C2)o1	0.951%
Nc1cnn(CC(=O)N2CCCCC2)c1	-3.15%
FC(F)(F)c1ccnc(N2CCCN(Cc3ccccn3)CC2)n1	-3.5%
Cc1cnn(CC2CCCN2CC(=O)Nc2nccs2)c1 (stereo not given)	-4.34%

Compound	cytotoxicity at 10 µM
CN(c1cccnn1)C1CCN(C(=O)c2n[nH]c3c2CCC3)CC1	6.96%
COC(=O)CCc1c(C)nc2cc(O)nn2c1C	-7.18%
O=C(c1cc(COc2ccc3c(c2)OCO3)[nH]n1)N1CCCCO1	-2.47%
CCn1ncc(C(=O)NCCc2nc(-c3cccnc3)n[nH]2)c1C	1.94%
CCc1ncc2c(n1)CN(Cc1nc(-c3ccco3)oc1C)CC2	6.15%
CC(O)CN1CCN(C(=O)c2ccc(N(C)C)nc2)CC1 (stereo not given)	-9.78%
COc1ccc(N(Cc2ccco2)C(=O)C2CCCO2)cc1F (stereo not given)	-3.51%
CC(C)(CCS(C)(=O)=O)CNC(=O)NC1CCCC1(C)C (stereo not given)	6.7%
CCc1noc(CS(=O)(=O)Cc2nc(Cc3ccccc3)no2)n1	5.45%
CN1CC2(CCN(C(=O)COc3ccc(Cl)cc3Cl)CC2)OC1=O	-3.25%
CC(SCC(=O)NCCC#N)c1ccc(Cl)cc1 (stereo not given)	10.6%
CCOCC(O)CN1CCN(C(=O)c2ccc(OC)cc2)CC1 (stereo not given)	5.22%
Cc1ncc(CN2CCCC(c3cc(C(F)(F)F)[nH]n3)C2)s1 (stereo not given)	-17.8%
Cn1ncnc1CNc1ccccc1C(=O)NC(C)(C)C	3.9%
Cc1cnn(CC2CN(CC(=O)N(C)Cc3cccs3)CCO2)c1 (stereo not given)	6.28%
CCCN(Cc1cccnc1)C1CC(C)(C)NC(C)(C)C1	-4.47%
CNC(=O)[C@@H]1C[C@H](N)CN1S(=O)(=O)c1cc(Cl)cc(Cl)c1O	1.68%
NS(=O)(=O)c1cccc(CNc2nccc(C(F)(F)F)n2)c1	-11.1%
CC(C)CNC(=O)CNC(=O)c1nc(Cc2c(Cl)cccc2Cl)no1	9.11%
CC(C)N1CCCC(C(=O)NCCc2csc(-c3ccncc3)n2)C1 (stereo not given)	-17.4%
c1ccc(COc2ccccc2CNC2CCc3ncnn3C2)cc1 (stereo not given)	-10.2%
Cc1nc(CN2CCN(C(=O)c3ccnc(N(C)C)c3)CC2)cs1	1.42%
